Measured values: ChEMBL document CHEMBL1154191, “Evaluation of spirocyclic 3-(3-fluoropropyl)-2-benzofurans as sigma1 receptor ligands for neuroimaging with positron emission tomography” (J Med Chem, 2009)

Tests used:
Brain [1] = experiment: Biodistribution in CD1 mouse brain assessed per gram of wet tissue at 400 to 600 kBq, iv after 60 mins post-injection by gamma counting; format: ADME, organism-based; conditions: in vivo, 1 h
Procedure, shortened: (§1)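 Female CD-1 mice (~8-12 weeks, 20-28 g) were fasted 24 h with free water. Conscious mice got 400-600 kBq [¹⁸F] tracer in saline by tail vein. At 5, 30, 60 or 120 min (n=4-5 per time) they were anesthetized, blood and urine sampled, then killed by cervical dislocation. Organs were weighed and γ-counted, giving % ID/g wet tissue.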

Lung = experiment: Biodistribution in CD1 mouse lung assessed per gram of wet tissue at 400 to 600 kBq, iv after 60 mins post-injection by gamma counting; format: ADME, organism-based; conditions: in vivo, 1 h
Procedure, shortened: (§2)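 Female CD-1 mice (~8-12 weeks, 20-28 g), habituated ≥48 h and fasted 24 h with water available. The [18F] tracer (>150 GBq/μmol at end of synthesis) was given in 200 μL saline into the tail vein of conscious animals. At each time point, n=4-5, mice were anaesthetised, blood and urine sampled, then killed by cervical dislocation. Organs were weighed and γ-counted, and values calculated as % ID/g wet tissue.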

Liver [2] = experiment: Biodistribution in CD1 mouse liver assessed per gram of wet tissue at 400 to 600 kBq, iv after 60 mins post-injection by gamma counting; format: ADME, organism-based; conditions: in vivo, 1 h; procedure, shortened: as §2
Kidney [3] = experiment: Biodistribution in CD1 mouse kidney assessed per gram of wet tissue at 400 to 600 kBq, iv after 60 mins post-injection by gamma counting; format: ADME, organism-based; conditions: in vivo, 1 h; procedure, shortened: as §1
[4] = Biodistribution in CD1 mouse urine assessed as per gram of wet bladder at 400 to 600 kBq, iv after 60 mins post-injection by gamma counting; format: ADME, organism-based; conditions: in vivo, 1 h; procedure, shortened: as §2
Muscle tissue [5] = experiment: Biodistribution in CD1 mouse muscle assessed per gram of wet tissue at 400 to 600 kBq, iv after 60 mins post-injection by gamma counting; format: ADME, organism-based; conditions: in vivo, 1 h; procedure, shortened: as §2
[6] = Biodistribution in CD1 mouse urine assessed as per gram of wet bladder at 400 to 600 kBq, iv after 120 mins post-injection by gamma counting; format: ADME, organism-based; conditions: in vivo, 2 h; procedure, shortened: as §2
Heart = experiment: Biodistribution in CD1 mouse heart assessed per gram of wet tissue at 400 to 600 kBq, iv after 60 mins post-injection by gamma counting in presence of 1 mg/kg, ip sigma 1/sigma 2 receptor antagonist haloperidol treated before compound addition; format: organism-based; design: dose 1 mg/kg, route intravenous; conditions: in vivo, 1 h
Procedure, shortened: (§3)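 Blocking arm in fasted female CD-1 mice (n=5). […] Animals were killed at 60 min post-injection, and organs were weighed and γ-counted as % ID/g wet tissue. Percent change was taken against the 60 min control group, with two-tailed unpaired Student's t test.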

Muscle tissue [7] = experiment: Biodistribution in CD1 mouse muscle assessed per gram of wet tissue at 400 to 600 kBq, iv after 60 mins post-injection by gamma counting in presence of 1 mg/kg, ip sigma 1/sigma 2 receptor antagonist haloperidol treated before compound addition; format: organism-based; design: route intravenous; conditions: in vivo, 1 h
Procedure, shortened: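 They were killed at 60 min pi, and organs were weighed and γ-counted as % ID/g wet tissue. Comparison with controls used Student's t test (independent, two-tailed).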

Femur [8] = experiment: Biodistribution in CD1 mouse femur assessed per gram of wet tissue per gram of wet tissue at 400 to 600 kBq, iv after 60 mins post-injection by gamma counting in presence of 1 mg/kg, ip sigma 1/sigma 2 receptor antagonist haloperidol treated before compound addition; format: organism-based; design: dose 1 mg/kg, route intravenous; conditions: in vivo, 1 h; procedure, shortened: as §3
[9] = Ratio of drug level in cerebellum to plasma in CD1 mouse at 400 to 600 kBq, iv after 5 mins post-injection; format: ADME, organism-based
Procedure, shortened: (§4)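 Female CD-1 mice (~8-12 weeks, 20-28 g), fasted 24 h with free water; 400-600 kBq tracer in 200 μL saline by tail vein into conscious animals. Killed at set times pi (n=4-5 per time); blood and organs weighed, γ-counted, expressed as % ID/g wet tissue; ratio from cerebellum and plasma uptake.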

[10] = Ratio of drug level in cerebellum to plasma in CD1 mouse at 400 to 600 kBq, iv after 30 mins post-injection; format: ADME, organism-based; procedure, shortened: as §4
[11] = Drug uptake in CD1 mouse adrenal gland at 400 to 600 kBq, iv after 120 mins post-injection by gamma counting relative to initial uptake; format: ADME, organism-based; conditions: in vivo, 2 h
Procedure, shortened: (§5)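 Organ % ID/g was measured by γ-counting after tail-vein injection of 400-600 kBq [18F] tracer in saline to fasted female CD-1 mice (n=4-5 per time). The 120 min pi value is expressed relative to the initial (5 min pi) uptake.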

[12] = Drug uptake in CD1 mouse thymus at 400 to 600 kBq, iv after 120 mins post-injection by gamma counting relative to initial uptake; format: ADME, organism-based; conditions: in vivo, 2 h; procedure, shortened: as §5
[13] = Chemical stability in solution of 0.9% NaCl, phosphate buffer saline and Tris-HCl up to 120 mins; format: physicochemical; conditions: 2 h
[14] = Biodistribution in CD1 mouse thymus assessed per gram of wet tissue at 400 to 600 kBq, iv after 5 mins post-injection by gamma counting; format: ADME, organism-based; conditions: in vivo; procedure, shortened: as §2
[15] = Biodistribution in CD1 mouse gonad assessed per gram of wet tissue at 400 to 600 kBq, iv after 5 mins post-injection by gamma counting; format: ADME, organism-based; conditions: in vivo; procedure, shortened: as §1
Femur [16] = experiment: Biodistribution in CD1 mouse femur assessed per gram of wet tissue at 400 to 600 kBq, iv after 5 mins post-injection by gamma counting; format: ADME, organism-based; conditions: in vivo; procedure, shortened: as §1
Mus musculus = experiment: Plasma concentration in CD1 mouse assessed per gram of wet tissue at 400 to 600 kBq, iv after 30 mins post-injection by gamma counting; format: ADME, organism-based; conditions: in vivo, 0.5 h
Procedure, shortened: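 Female CD-1 mice (~8-12 weeks, 20-28 g), fasted 24 h with free access to water. 400-600 kBq [18F] tracer in 200 μL saline given by tail vein to conscious mice. At 5, 30, 60 or 120 min pi (n=4-5 per time) mice anaesthetised, blood taken, then euthanised. Samples weighed, γ-counted, %ID/g wet tissue calculated.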

Brain [17] = experiment: Biodistribution in CD1 mouse brain assessed per gram of wet tissue at 400 to 600 kBq, iv after 30 mins post-injection by gamma counting; format: ADME, organism-based; conditions: in vivo, 0.5 h; procedure, shortened: as §1
Intestine = experiment: Biodistribution in CD1 mouse intestine assessed per gram of wet tissue at 400 to 600 kBq, iv after 30 mins post-injection by gamma counting; format: ADME, organism-based; conditions: in vivo, 0.5 h; procedure, shortened: as §1
Liver [18] = experiment: Biodistribution in CD1 mouse liver assessed per gram of wet tissue at 400 to 600 kBq, iv after 30 mins post-injection by gamma counting; format: ADME, organism-based; conditions: in vivo, 0.5 h; procedure, shortened: as §2
Kidney [19] = experiment: Biodistribution in CD1 mouse kidney assessed per gram of wet tissue at 400 to 600 kBq, iv after 30 mins post-injection by gamma counting; format: ADME, organism-based; conditions: in vivo, 0.5 h; procedure, shortened: as §1
Femur [20] = experiment: Biodistribution in CD1 mouse femur assessed per gram of wet tissue at 400 to 600 kBq, iv after 30 mins post-injection by gamma counting; format: ADME, organism-based; conditions: in vivo, 0.5 h; procedure, shortened: as §1
[21] = Metabolic stability in CD1 mouse brain at 200 to 300 MBq, iv after 60 mins post-injection by supelcosil C18 HPLC and TLC-radiochromatography; format: ADME, organism-based; conditions: read-out: Stability
Procedure, shortened: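 Mice received 200-300 MBq [18F] tracer in 200 μL 0.9% saline via the tail vein, and samples were taken at 45 and 60 min (n=2 per time). Plasma was obtained by centrifugation (2000g, 4 °C, 10 min); brain and liver were homogenised in ice-cold 50 mM TRIS-HCl pH 7.4. Samples were precipitated with ice-cold MeCN and centrifuged (4000g, 4 °C, 15 min), and supernatants were analysed by gradient radio-HPLC and radio-TLC, with HPLC fractions γ-counted.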

## [18F]CCCC1OC2(CCN(Cc3ccccc3)CC2)c2ccccc21 (stereo not given)
Brain [1]
  Drug uptake: 2.27 %ID
Lung
  Drug uptake: 4.64 %ID
Liver [2]
  Drug uptake: 3.24 %ID
Kidney [3]
  Drug uptake: 5.14 %ID
[4]
  Drug uptake: 7.84 %ID
Muscle tissue [5]
  Drug uptake: 0.97 %ID
[6]
  Drug uptake: 49.2 %ID
Heart
  Drug uptake: 1.09 %ID
Muscle tissue [7]
  Drug uptake: 0.9 %ID
Femur [8]
  Drug uptake: 4.27 %ID
[9]
  Kp at 5 min: 2.49
[10]
  Kp at 0.5 h: 3.86
[11]
  Drug uptake: > 70%
[12]
  Drug uptake: > 70%
[13]
  Stability: Stable
[14]
  Drug uptake: 3.98 %ID
[15]
  Drug uptake: 3.4 %ID
Femur [16]
  Drug uptake: 2.17 %ID
Mus musculus
  Drug uptake: 0.96 %ID
Brain [17]
  Drug uptake: 3.18 %ID
Intestine
  Drug uptake: 6.81 %ID
Liver [18]
  Drug uptake: 4.28 %ID
Kidney [19]
  Drug uptake: 7.49 %ID
Femur [20]
  Drug uptake: 3.79 %ID
[21]
  remaining at 1 h: ≥ 95%
